The record followed here is ChEMBL document CHEMBL1133188, “Discovery of novel, potent, and selective small-molecule CCR5 antagonists as anti-HIV-1 agents: synthesis and biological evaluation of anilide derivatives with a quaternary ammonium moiety” (J Med Chem, 2000).

Assay [1] concerns the target C-C chemokine receptor type 5 (Homo sapiens, UniProt P51681). Description: Inhibitory effect on Chemokine binding to C-C chemokine receptor type 5 using [125I]RANTES. The essentials: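 CHO/CCR5 cells (5 × 10⁴ cells/100 μL) cultured 24 h at 37 °C, then medium replaced with Ham's F-12 binding buffer containing 20 mM Hepes and 0.5% BSA, pH 7.2. Binding with [125I]RANTES (2000 Ci/mmol) plus graded compound concentrations, room temperature, 40 min. Free ligand removed by washing with cold PBS; cell-bound radioactivity counted. IC50 = 50% inhibition of binding; means of duplicate separate experiments (one compound triplicate).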

The nature of assay [2]: Inhibitory effects on HIV-1 (Ba-L) replication was evaluated in MAGI-CCR5 cells. It is filed as functional, cell-based. The note with it: Homo sapiens.
The subject of assay [3] is Human immunodeficiency virus 1. Description: Inhibitory effects on HIV-1 (Ba-L) replication was evaluated in PBMCs. Format: functional, organism-based.
Assay [4] concerns the target T1, C-C chemokine receptor type 1 (Homo sapiens, UniProt P32246).
T1 sequence (P32246 whole entry): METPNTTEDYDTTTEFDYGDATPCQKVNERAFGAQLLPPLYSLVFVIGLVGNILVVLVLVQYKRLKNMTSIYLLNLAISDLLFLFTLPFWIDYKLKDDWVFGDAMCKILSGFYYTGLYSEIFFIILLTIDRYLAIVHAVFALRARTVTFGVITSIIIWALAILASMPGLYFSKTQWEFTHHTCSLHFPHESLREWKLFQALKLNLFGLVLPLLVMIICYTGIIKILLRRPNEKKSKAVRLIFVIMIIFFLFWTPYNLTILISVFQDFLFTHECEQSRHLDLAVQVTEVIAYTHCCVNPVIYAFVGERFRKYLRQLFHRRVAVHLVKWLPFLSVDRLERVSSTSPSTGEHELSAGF
Description: Inhibitory effect on the binding of [125I]RANTES to C-C chemokine receptor type 1-expressing CHO cells. It is filed as cell-based. Summed up:
(§1)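 Whole-cell radioligand binding on CHO cells expressing CCR1 ([125I]RANTES), CCR3 ([125I]eotaxin) or CCR4 ([125I]TARC). Cells were seeded and cultured 24 h at 37 °C. Binding ran in Ham's F-12 with 20 mM Hepes and 0.5% BSA, pH 7.2, at room temperature for 40 min with graded compound. After a cold-PBS wash, cell-bound radioactivity was counted. Means ± SEM of ≥3 separate experiments.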

Assay [5] has as its target T2, C-C chemokine receptor type 4 (Homo sapiens, UniProt P51679).
T2 sequence (P51679 whole entry): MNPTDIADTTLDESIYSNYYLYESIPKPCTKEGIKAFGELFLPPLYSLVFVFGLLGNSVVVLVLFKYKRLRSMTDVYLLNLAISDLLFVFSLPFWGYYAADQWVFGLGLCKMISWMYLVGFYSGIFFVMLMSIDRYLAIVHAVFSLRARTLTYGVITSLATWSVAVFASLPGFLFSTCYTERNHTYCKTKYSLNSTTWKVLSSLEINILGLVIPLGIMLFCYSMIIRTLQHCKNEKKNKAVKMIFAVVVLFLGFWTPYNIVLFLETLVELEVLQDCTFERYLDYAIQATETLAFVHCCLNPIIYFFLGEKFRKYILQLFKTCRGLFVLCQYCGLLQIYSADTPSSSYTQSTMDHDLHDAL
Description: Inhibitory effect on the binding of [125I]TARC to C-C chemokine receptor type 4-expressing CHO cells. It is filed as cell-based. The essentials:
as §1

The target of assay [6] is C-C chemokine receptor type 2 (Homo sapiens, UniProt P41597). Description: Inhibitory effect on the binding of [125I]- MCP-1 to C-C chemokine receptor type 2-expressing CHO cells. Format: cell-based. The essentials: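 CCR2b-expressing CHO cells (5 × 10⁴ cells/100 μL) cultured 24 h at 37 °C. Medium replaced with binding buffer: Ham's F-12, 20 mM Hepes, 0.5% BSA, pH 7.2. [125I]MCP-1 binding run at room temperature for 40 min with graded test-compound concentrations. Free ligand washed off with cold PBS; cell-associated radioactivity counted by scintillation.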
C-C chemokine receptor type 2, sequence (P41597 whole entry): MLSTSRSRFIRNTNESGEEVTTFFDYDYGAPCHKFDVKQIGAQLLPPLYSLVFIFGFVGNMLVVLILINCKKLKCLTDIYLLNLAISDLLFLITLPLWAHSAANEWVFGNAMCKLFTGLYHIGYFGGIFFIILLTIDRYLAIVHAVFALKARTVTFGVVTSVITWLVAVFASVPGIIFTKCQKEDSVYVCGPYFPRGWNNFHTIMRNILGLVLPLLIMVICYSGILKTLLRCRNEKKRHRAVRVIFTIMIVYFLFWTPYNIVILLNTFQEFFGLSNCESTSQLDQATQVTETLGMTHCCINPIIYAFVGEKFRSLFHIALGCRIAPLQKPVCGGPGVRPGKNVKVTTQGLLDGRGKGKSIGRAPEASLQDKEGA

Assay [7] addresses T3, C-C chemokine receptor type 3 (Homo sapiens, UniProt P51677).
T3 sequence (P51677 whole entry): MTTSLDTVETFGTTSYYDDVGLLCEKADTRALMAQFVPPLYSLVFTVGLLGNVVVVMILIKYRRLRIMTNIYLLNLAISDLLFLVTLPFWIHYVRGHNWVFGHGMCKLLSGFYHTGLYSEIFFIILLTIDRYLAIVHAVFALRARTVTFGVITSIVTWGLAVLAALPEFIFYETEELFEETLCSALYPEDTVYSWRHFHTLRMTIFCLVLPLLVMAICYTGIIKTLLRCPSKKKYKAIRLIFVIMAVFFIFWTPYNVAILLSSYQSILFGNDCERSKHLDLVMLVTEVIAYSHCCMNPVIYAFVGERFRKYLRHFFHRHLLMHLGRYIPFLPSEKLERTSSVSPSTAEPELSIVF
Description: Inhibitory effect on the binding of [125I]- eotaxin to C-C chemokine receptor type 3- expressing CHO cells. Format: cell-based. The essentials: as §1

C-C chemokine receptor type 5, sequence (P51681 whole entry): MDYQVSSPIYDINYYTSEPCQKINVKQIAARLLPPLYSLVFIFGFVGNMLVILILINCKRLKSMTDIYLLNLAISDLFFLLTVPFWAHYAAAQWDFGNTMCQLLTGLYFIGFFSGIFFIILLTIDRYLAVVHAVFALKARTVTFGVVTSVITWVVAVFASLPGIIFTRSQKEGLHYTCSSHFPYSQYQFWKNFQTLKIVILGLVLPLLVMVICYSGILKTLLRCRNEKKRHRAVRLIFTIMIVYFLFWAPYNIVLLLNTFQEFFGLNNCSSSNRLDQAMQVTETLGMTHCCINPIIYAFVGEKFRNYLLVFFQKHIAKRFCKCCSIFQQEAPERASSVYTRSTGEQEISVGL

In the case of `Cc1ccc(-c2ccc3c(c2)C=C(C(=O)Nc2ccc(C[N+]4(C)CCCCC4)cc2)CCO3)cc1`, the half-inhibitory concentration (IC50) (in general, the concentration at which inhibition is half-maximal) in assay [1] worked out at 43 nM. Still for that read-out and setting: with `Cc1ccc(-c2ccc3c(c2)C=C(C(=O)Nc2ccc(C[N+](C)(C)C4CCSCC4)cc2)CCO3)cc1` the figure was 3.1 nM; with `C[N+]1(Cc2ccc(NC(=O)C3=Cc4cc(-c5ccccc5)ccc4CC3)cc2)CCCCCC1`, 380 nM; with `C[N+](C)(Cc1ccc(NC(=O)C2=Cc3cc(-c4ccc(C(F)(F)F)cc4)ccc3OCC2)cc1)C1CCOCC1`, 1.5 nM. The same measure, in the same setting: with `Cc1ccc(-c2ccc3c(c2)C=C(C(=O)Nc2ccc(C[N+](C)(C)C4CCOCC4)cc2)CCO3)cc1` the figure was 1.4 nM; with `C[N+]1(CCc2ccc(NC(=O)C3=Cc4cc(-c5ccccc5)ccc4CC3)cc2)CCCCC1`, 1100 nM. On the same count and under the same terms, with `Cc1ccc(-c2ccc3c(c2)C=C(C(=O)Nc2ccc(CC[N+]4(C)CCCCC4)cc2)CCO3)cc1` the figure was 110 nM; with `C[N+]1(Cc2ccc(NC(=O)C3=Cc4cc(-c5ccccc5)ccc4CC3)cc2)CCCCC1`, 390 nM. As to `Cc1ccc(-c2ccc3c(c2)C=C(C(=O)Nc2ccc(C[N+](C)(C)C4CCOCC4)cc2)CCC3)cc1` [listing 1 of 2 here], the IC50 in assay [1] was 1.8 nM. This IC50 lies about 220-fold lower than the previous one. Same read-out and setting: to `Cc1cccc[n+]1Cc1ccc(NC(=O)C2=Cc3cc(-c4ccccc4)ccc3CC2)cc1` belongs 3200 nM; to `Cc1ccc(-c2ccc3c(c2)C=C(C(=O)Nc2ccc(C[N+](C)(C)CCCO)cc2)CCO3)cc1`, 6.8 nM; to `CCOc1ccc(-c2ccc3c(c2)C=C(C(=O)Nc2ccc(C[N+](C)(C)C4CCOCC4)cc2)CCO3)cc1`, 1.8 nM. Same read-out and setting: with `C[N+](C)(Cc1ccc(NC(=O)C2=Cc3cc(-c4ccc(N5CCCC5)cc4)ccc3CCC2)cc1)C1CCOCC1` the figure was 3.8 nM; with `Cc1ccc(-c2ccc3c(c2)C=C(C(=O)Nc2ccc(C[N+]4(C)CCCCC4)cc2)CCC3)cc1`, 25 nM. Still for that read-out and setting: to `CCCC[P+](CCCC)(CCCC)Cc1ccc(NC(=O)/C=C/c2cccc(-c3ccc(C)cc3)c2)cc1` belongs 620 nM. Consider `C[N+]1(Cc2ccc(NC(=O)C3=Cc4cc(-c5ccccc5)ccc4CC3)cc2)CCOCC1`, for which the half-inhibitory concentration (IC50) in assay [1] is 1200 nM. This IC50 lies about 1.9-fold higher than the previous one. Turning to `Cc1ccc(-c2ccc3c(c2)C=C(C(=O)Nc2ccc(C[N+](C)(C)C4CCOCC4)cc2)CCC3)cc1` [listing 2 of 2 here], the results for the EC50 in assay [2] and in assay [3] were 1.2 nM and 3.7 nM, respectively. For the same compound, the IC50 in assay [4] was above 10000 nM; in assay [5], above 10000 nM; in assay [6], 27 nM; in assay [1], 1.4 nM; in assay [7], above 10000 nM. Consider `C[N+](C)(Cc1ccc(NC(=O)C2=Cc3cc(-c4ccc(N5CCCCC5)cc4)ccc3CCC2)cc1)C1CCOCC1`, for which the concentration for half-maximal inhibition (IC50) in assay [1] stood at 2.2 nM. This counts as single-digit nanomolar.

`Cc1ccc(-c2cccc(/C=C/C(=O)Nc3ccc(C[N+]4(C)CCCCC4)cc3)c2)cc1` showed an IC50 in assay [1] of 570 nM. Against the preceding compound, the IC50 is about 260-fold higher. Same read-out and setting: with `CC[N+](CC)(CC)Cc1ccc(NC(=O)C2=Cc3cc(-c4ccccc4)ccc3CC2)cc1` the figure was 840 nM; with `Cc1ccc(-c2ccc3c(c2)C=C(C(=O)Nc2ccc(C[N+]4(C)CCCCC4)cc2)CO3)cc1`, 660 nM.

For `CCC(CC)[N+](C)(C)Cc1ccc(NC(=O)C2=Cc3cc(-c4ccc(C)cc4)ccc3OCC2)cc1`, the IC50 in assay [1] worked out at 3.3 nM. On the same count and under the same terms, with `Cc1ccc(-c2ccc3c(c2)C=C(C(=O)Nc2ccc(C[N+](C)(C)C4CCC(=O)CC4)cc2)CCO3)cc1` the figure was 4.5 nM; with `C[N+]1(Cc2ccc(NC(=O)C3=Cc4cc(-c5ccccc5)ccc4CC3)cc2)CCCC1`, 430 nM.

As to `Cc1ccc(-c2ccc3c(c2)C=C(C(=O)Nc2ccc(C[N+]4(C)CCCCC4)cc2)CC3)cc1`, the IC50 in assay [1] came to 240 nM.
